The values below come from ChEMBL document CHEMBL4351008, “Discovery of novel pyrimidine-based benzothiazole derivatives as potent cyclin-dependent kinase 2 inhibitors with anticancer activity” (Eur J Med Chem, 2019).

The test system of test [1] is HCT-116. The experiment in a line: Antiproliferative activity against human HCT116 cells incubated for 48 hrs by MTT assay. The class given is functional, cell-based. Particulars: HCT-116, 48 h. The method in brief: (§1)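 Cells kept at 37 °C in humidified 5% CO2: MDA-MB-231, MCF-7, HeLa and HCT116 in RPMI-1640; PC-3 in DMEM/F12; both media had 10% FBS. Compounds came from 60 mM DMSO stocks diluted in medium. At 70–80% confluence, cells got fresh medium with compound for 48 h at 37 °C, with 0.1% DMSO as negative control. MTT (5 mg/mL stock) was added for 4 h, and formazan was dissolved in DMSO and read at 570 nm. % inhibition was taken relative to control, IC50 was fitted, and data are mean ± SD of three independent experiments in duplicate.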
(Tetrazolium dyes change colour on reduction, which living cells bring about.)

The next test relates to MDA-MB-231. As to the kind of experiment: Antiproliferative activity against human MDA-MB-231 cells incubated for 48 hrs by MTT assay. The class given is functional, cell-based. Particulars: MDA-MB-231, 48 h. An outline of the steps:
as §1

A further test concerns MCF7. The experiment in a line: Antiproliferative activity against human MCF7 cells incubated for 48 hrs by MTT assay. The class given is functional, cell-based. The note with it: MCF7, 48 h. The method in brief:
as §1

The next test has as its system HeLa. The experiment in a line: Antiproliferative activity against human HeLa cells incubated for 48 hrs by MTT assay. The class given is functional, cell-based. An outline of the steps: as §1
For the next test, the system named is PC-3. As to the kind of experiment: Antiproliferative activity against human PC3 cells incubated for 48 hrs by MTT assay. The class given is functional, cell-based. Particulars: PC-3, 48 h. The method in brief:
as §1

For another test, the target named is CDK2/Cyclin A2 (Homo sapiens, UniProt P24941). As to the kind of experiment: Inhibition of CDK2/cyclin A2 (unknown origin) using histone H1 and ATP as substrate incubated for 40 mins by kinase-glo luminescence assay. The class given is protein-complex assay. (Kinase-Glo measures the ATP left after a reaction by luminescence.)
Test [2] deals with T1, CDK2/Cyclin A2 (Homo sapiens) (UniProt P24941+P20248). The experiment in a line: Inhibition of CDK2/cyclin A2 (unknown origin) using histone H1 and ATP as substrate at 1 uM incubated for 40 mins by kinase-glo luminescence assay relative to control. The class given is protein-complex assay. An outline of the steps:
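Recombinant CDK2/cyclin A2 (0.2 µg/mL) was run with 0.1 mg/mL histone H1 and 10 µM ATP in 40 mM Tris pH 7.4, 10 mM MgCl2, 0.1 mg/mL BSA and 1 mM DTT, for 40 min at 30 °C. Compound was tested at 1 µM final, with 1% DMSO final. Remaining ATP was quantified by Kinase-Glo Plus luminescence, which is inversely related to kinase activity.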

Test [3] deals with HCT-116. As to the kind of experiment: Induction of cell cycle arrest in human HCT116 cells assessed as accumulation at G0/G1 phase at 0.35 uM incubated for 24 hrs by PI staining based flow cytometric analysis (reference value: 37.26%). The class given is functional. A general note: Flow cytometry measures light scatter and fluorescence of single cells or particles in a stream.

Test [4] relates to HCT-116. As to the kind of experiment: Induction of cell cycle arrest in human HCT116 cells assessed as accumulation at G2/M phase at 0.35 uM incubated for 24 hrs by PI staining based flow cytometric analysis (reference value: 17.48%). The class given is functional.
The test system of test [5] is HCT-116. The experiment in a line: Induction of cell cycle arrest in human HCT116 cells assessed as accumulation at S phase at 0.35 uM incubated for 24 hrs by PI staining based flow cytometric analysis (reference value: 45.26%). The class given is functional.
For test [6], the system named is HCT-116. As to the kind of experiment: Induction of cell cycle arrest in human HCT116 cells assessed as accumulation at G0/G1 phase at 0.7 uM incubated for 24 hrs by PI staining based flow cytometric analysis (reference value: 37.26%). The class given is functional.
Test [7] deals with HCT-116. As to the kind of experiment: Induction of cell cycle arrest in human HCT116 cells assessed as accumulation at G2/M phase at 0.7 uM incubated for 24 hrs by PI staining based flow cytometric analysis (reference value: 17.48%). The class given is functional.
Test [8] deals with HCT-116. As to the kind of experiment: Induction of cell cycle arrest in human HCT116 cells assessed as accumulation at S phase at 0.7 uM incubated for 24 hrs by PI staining based flow cytometric analysis (reference value: 45.26%). The class given is functional.
Test [9] relates to HCT-116. The experiment in a line: Induction of cell cycle arrest in human HCT116 cells assessed as accumulation at G0/G1 phase at 1.4 uM incubated for 24 hrs by PI staining based flow cytometric analysis (reference value: 37.26%). The class given is functional.
The subject of test [10] is HCT-116. The experiment in a line: Induction of cell cycle arrest in human HCT116 cells assessed as accumulation at G2/M phase at 1.4 uM incubated for 24 hrs by PI staining based flow cytometric analysis (reference value: 17.48%). The class given is functional.
Test [11] relates to HCT-116. The experiment in a line: Induction of cell cycle arrest in human HCT116 cells assessed as accumulation at S phase at 1.4 uM incubated for 24 hrs by PI staining based flow cytometric analysis (reference value: 45.26%). The class given is functional.
Test [12] has as its system HCT-116. The experiment in a line: Induction of apoptosis in human HCT116 cells assessed as live cells at 0.35 uM incubated for 24 hrs by Annexin-V-FITC/propidium iodide staining based flow cytometric analysis (reference value: 97.7%). The class given is functional.
Test [13] relates to HCT-116. As to the kind of experiment: Induction of apoptosis in human HCT116 cells assessed as early apoptotic cells at 0.35 uM incubated for 24 hrs by Annexin-V-FITC/propidium iodide staining based flow cytometric analysis (reference value: 2.28%). The class given is functional.
Test [14] has as its system HCT-116. As to the kind of experiment: Induction of apoptosis in human HCT116 cells assessed as late apoptotic cells at 0.35 uM incubated for 24 hrs by Annexin-V-FITC/propidium iodide staining based flow cytometric analysis (reference value: 0.027%). The class given is functional.
Test [15] has as its system HCT-116. The experiment in a line: Induction of apoptosis in human HCT116 cells assessed as necrotic cells at 0.35 uM incubated for 24 hrs by Annexin-V-FITC/propidium iodide staining based flow cytometric analysis (reference value: 0%). The class given is functional.
Test [16] has as its system HCT-116. As to the kind of experiment: Induction of apoptosis in human HCT116 cells assessed as live cells at 0.7 uM incubated for 24 hrs by Annexin-V-FITC/propidium iodide staining based flow cytometric analysis (reference value: 97.7%). The class given is functional.
The subject of test [17] is HCT-116. The experiment in a line: Induction of apoptosis in human HCT116 cells assessed as early apoptotic cells at 0.7 uM incubated for 24 hrs by Annexin-V-FITC/propidium iodide staining based flow cytometric analysis (reference value: 2.28%). The class given is functional.
Test [18] has as its system HCT-116. As to the kind of experiment: Induction of apoptosis in human HCT116 cells assessed as late apoptotic cells at 0.7 uM incubated for 24 hrs by Annexin-V-FITC/propidium iodide staining based flow cytometric analysis (reference value: 0.027%). The class given is functional.
For test [19], the system named is HCT-116. The experiment in a line: Induction of apoptosis in human HCT116 cells assessed as necrotic cells at 0.7 uM incubated for 24 hrs by Annexin-V-FITC/propidium iodide staining based flow cytometric analysis (reference value: 0%). The class given is functional.
Test [20] relates to HCT-116. As to the kind of experiment: Induction of apoptosis in human HCT116 cells assessed as live cells at 1.4 uM incubated for 24 hrs by Annexin-V-FITC/propidium iodide staining based flow cytometric analysis (reference value: 97.7%). The class given is functional.
Test [21] deals with HCT-116. As to the kind of experiment: Induction of apoptosis in human HCT116 cells assessed as early apoptotic cells at 1.4 uM incubated for 24 hrs by Annexin-V-FITC/propidium iodide staining based flow cytometric analysis (reference value: 2.28%). The class given is functional.
Test [22] concerns HCT-116. As to the kind of experiment: Induction of apoptosis in human HCT116 cells assessed as late apoptotic cells at 1.4 uM incubated for 24 hrs by Annexin-V-FITC/propidium iodide staining based flow cytometric analysis (reference value: 0.027%). The class given is functional.
Test [23] deals with HCT-116. As to the kind of experiment: Induction of apoptosis in human HCT116 cells assessed as necrotic cells at 1.4 uM incubated for 24 hrs by Annexin-V-FITC/propidium iodide staining based flow cytometric analysis (reference value: 0%). The class given is functional.
Test [24] concerns the target T1, CDK2/Cyclin A2 (Homo sapiens). As to the kind of experiment: Potency index, ratio of AZD5438 IC50 to compound IC50 for CDK2/cyclin A2 (unknown origin) using histone H1 and ATP as substrate incubated for 40 mins by kinase-glo luminescence assay. The class given is protein-complex assay.
Test [25] deals with HCT-116. The experiment in a line: Induction of apoptosis in human HCT116 cells incubated for 24 hrs by Annexin-V-FITC/propidium iodide staining based flow cytometric analysis. The class given is functional, cell-based.
For test [26], the system named is HCT-116. As to the kind of experiment: Induction of cell cycle arrest in human HCT116 cells assessed as debris content at 0.35 uM incubated for 24 hrs by PI staining based flow cytometric analysis (reference value: 0%). The class given is functional.
Test [27] concerns HCT-116. The experiment in a line: Induction of cell cycle arrest in human HCT116 cells assessed as debris content at 0.7 uM incubated for 24 hrs by PI staining based flow cytometric analysis (reference value: 0%). The class given is functional.
Test [28] deals with HCT-116. As to the kind of experiment: Induction of cell cycle arrest in human HCT116 cells assessed as debris content at 1.4 uM incubated for 24 hrs by PI staining based flow cytometric analysis (reference value: 0%). The class given is functional.
Test [29] deals with HCT-116. As to the kind of experiment: Induction of cell cycle arrest in human HCT116 cells incubated for 24 hrs by PI staining based flow cytometric analysis. The class given is functional.

For orientation: IC50 means the point on the concentration scale where inhibition reaches its midpoint. Low readings indicate inhibition by little substance, high ones a need for much substance. What is called inhibition is the drop in the measured response relative to a control, in per cent. Read a low inhibition as a response near the control.

`NS(=O)(=O)c1ccc(Nc2ncc(F)c(Nc3nc4ccccc4s3)n2)cc1`: the IC50 was 3.26 µM in the test on HCT-116 [1]; 22.6 µM in the test with MDA-MB-231; more than 50 µM in the test on MCF7; 4.52 µM with HeLa; more than 50 µM in the test on PC-3; 0.0165 µM against CDK2/Cyclin A2. In test [2], this molecule displayed an inhibition of 93%.
Take `NS(=O)(=O)c1ccc(Nc2nccc(Nc3nc4ccc(F)cc4s3)n2)cc1`: the IC50 in the test with HCT-116 [1] came to 0.7 µM; in the test on MDA-MB-231, 1.8 µM; in the test with MCF7, 10.9 µM; in the test with HeLa, 0.45 µM; in the test with PC-3, 0.92 µM; against CDK2/Cyclin A2 it was 0.0154 µM. Besides, the inhibition in [2] was determined as 94%. The Activity amounted to 36.61% with HCT-116 [3]; 24.36% in the test on HCT-116 [4]; 39.03% in the test on HCT-116 [5]; 35.61% in the test on HCT-116 [6]; 33.51% with HCT-116 [7]; 30.88% with HCT-116 [8]. In addition, the Activity in the test on HCT-116 [9] worked out at 34.57%; with HCT-116 [10], 46.92%; in the test on HCT-116 [11], 18.51%; in the test with HCT-116 [12], 80.8%; in the test with HCT-116 [13], 10.1%; with HCT-116 [14], 9.07%. For the same molecule, the Activity in the test with HCT-116 [15] is 0.027%; in the test with HCT-116 [16], 64.3%; with HCT-116 [17], 13%; in the test on HCT-116 [18], 22.3%; with HCT-116 [19], 0.384%; in the test with HCT-116 [20] it was 51.4%. Besides, the Activity in the test with HCT-116 [21] is 19.1%; in the test on HCT-116 [22] it was 29.1%; with HCT-116 [23], 0.414%; with HCT-116 [25], “Dose-dependent effect”; in the test on HCT-116 [26], 0.74%; in the test on HCT-116 [27] it was 6.86%. In addition, the Activity was 39.3% with HCT-116 [28] and “Dose-dependent effect” in the test on HCT-116 [29]. Further, the Ratio IC50 in test [24] was determined as 3.
In the case of `CS(=O)(=O)c1ccc(Nc2ncc(F)c(Nc3nc4ccccc4s3)n2)cc1`, the IC50 with HCT-116 [1] amounted to 3.27 µM; in the test with MDA-MB-231, 4.98 µM; in the test on MCF7, 6.88 µM; in the test with HeLa, 3.17 µM; in the test on PC-3 it was 2.83 µM; against CDK2/Cyclin A2 it was 0.0127 µM. Also, the inhibition in [2] is 95%.
